Assay results from ChEMBL document CHEMBL5674890, “Selective inhibition of CBP/p300 HAT by A-485 results in suppression of lipogenesis and hepatic gluconeogenesis” (Cell Death Dis, 2020).
Calls of active or inactive are those of the source. The calls are words filed in the database; no cut-off is given here.

Tests used:
Mus musculus [1] = experiment: Inhibition of lipogenesis in C57BL/6 mouse supplemented with high-fat diet assessed as decrease in adipocyte size of WAT at 20 mg/kg/day, ip administered for 1 week; format: functional, organism-based; conditions: time 1.0 weeks
Outline: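 Male C57BL/6 mice were fed high-fat diet for 14 weeks from 5 weeks of age, then injected ip with 20 mg·kg−1·day−1 for 7 days or given vehicle. Epididymal and inguinal WAT were weighed, examined by H&E, and analysed. Transcripts were measured by Trizol/SYBR Green RT-qPCR; proteins by western blot. n = 5–9; mean ± SEM.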

Adipocyte [2] = experiment: Inhibition of lipogenesis in mouse adipocytes isolated stromal vascular cells assessed as decrease in C/EBPalpha protein expression measured after 24 hrs by western blot analysis; format: functional, cell-based
Mus musculus [3] = experiment: Inhibition of lipogenesis in C57BL/6 mouse supplemented with normal chow diet assessed as effect on UCP1 mRNA expression at 20 mg/kg/day, ip administered for 1 week measured by RT-qPCR assay; format: functional, organism-based; conditions: time 1.0 weeks
Outline: (§1)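 Eight-week-old male C57BL/6 mice on normal chow were given 20 mg·kg−1·day−1 ip daily for 7 days or vehicle. Epididymal WAT was collected. Lipogenic, adipogenic and fatty-acid-oxidation transcripts were quantified by Trizol extraction and SYBR Green RT-qPCR. FAS, ACC, PPARγ and C/EBPα protein were assessed by western blot. n = 5–9; mean ± SEM.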

[4] = biological target: CREB-binding protein/Histone acetyltransferase p300 (Homo sapiens) (UniProt Q09472+Q92793); experiment: Inhibition of CBP/p300 in mouse primary hepatocytes stimulated with 100 uM 8-Br-cAMP assessed as decrease in FOXO1 protein expression at 3 uM in presence of 10 uM MG132; format: cell-based; conditions: Primary hepatocyte
Outline: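 Primary mouse hepatocytes exposed to 100 μM 8-Br-cAMP, 3 μM compound, 10 μg/ml cycloheximide and 10 μM MG132. FOXO1 protein measured by western blot, band intensity quantified. Three independent experiments.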

Adipocyte [5] = experiment: Inhibition of lipogenesis in mouse adipocytes isolated stromal vascular cells assessed as decrease in ACC protein expression measured after 24 hrs by western blot analysis; format: functional, cell-based
Mus musculus [6] = experiment: Anti-obesity activity in C57BL/6 mouse supplemented with high fat diet assessed as improvement in glucose tolerance at 20 mg/kg/day, ip administered for 1 week measured by intraperitoneal glucose tolerance test; format: functional, organism-based; conditions: time 1.0 weeks
Outline: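 High-fat diet mice (male C57BL/6, 14 weeks on HFD from 5 weeks of age), ip 20 mg·kg−1·day−1 for 7 days. 16 h fast, then glucose 2 g/kg body weight ip; blood glucose tracked during the test.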

Mus musculus [7] = experiment: Anti-obesity activity in 16 hrs fasted C57BL/6 mouse supplemented with normal chow diet assessed as decrease in blood glucose level at 20 mg/kg/day, ip administered for 1 week measured after 30 mins by intraperitoneal glucose tolerance test; format: functional, organism-based; conditions: time 1.0 weeks
Outline: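 Male C57BL/6 mice on normal chow, 8 weeks old, given 20 mg·kg−1·day−1 ip daily for 7 days. After 16 h fasting, glucose 2 g/kg body weight ip; blood glucose read during the test. Mean ± SEM, n = 5–9; t test or ANOVA, P < 0.05.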

Mus musculus [8] = experiment: Inhibition of lipogenesis in C57BL/6 mouse supplemented with normal chow diet assessed as decrease in C/EBPalpha protein expression at 20 mg/kg/day, ip administered for 1 week measured measured by western blot analysis; format: functional, organism-based; conditions: time 1.0 weeks; outline: as §1
Mus musculus [9] = experiment: Inhibition of hepatic lipogenesis in C57BL/6 mouse supplemented with normal chow diet assessed as effect on ACO mRNA expression at 20 mg/kg/day, ip administered for 1 week measured by RT-qPCR assay; format: functional, organism-based; conditions: time 1.0 weeks
Outline: (§2)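 Normal-chow male C57BL/6 mice, 8 weeks old, were injected ip at 20 mg·kg−1·day−1 daily for 7 days or given vehicle. Liver RNA was extracted with Trizol, and fatty-acid-oxidation gene transcripts were quantified by SYBR Green RT-qPCR. n = 5–9; mean ± SEM.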

Hepatocyte [10] = experiment: Inhibition of glucogenesis in mouse primary hepatocytes stimulated with 100 uM 8-Br-cAMP assessed as decrease in PEPCK mRNA expression at 3 uM in combination with 2 mM metformin measured by RT-qPCR assay; format: functional, cell-based
Outline: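 Primary mouse hepatocytes given 3 μM compound with 2 mM metformin in the presence of 100 μM 8-Br-cAMP. Gluconeogenic gene mRNA measured by SYBR Green RT-qPCR. Mean ± SEM, three independent experiments.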

Mus musculus [11] = experiment: Anti-obesity activity in 6 hrs fasted C57BL/6 mouse supplemented with normal chow diet assessed as effect on fasting blood glucose at 20 mg/kg/day, ip administered for 1 week; format: functional, organism-based; conditions: time 1.0 weeks
Outline: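 8-week-old male C57BL/6 mice on normal chow, ip 20 mg·kg−1·day−1 for 7 days. Blood glucose measured randomly fed or after 6 h or 16 h fasting, as the line states. Mean ± SEM, n = 5–9.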

Mus musculus [12] = experiment: Inhibition of hepatic lipogenesis in C57BL/6 mouse supplemented with normal chow diet assessed as decrease in FAS protein expression at 20 mg/kg/day, ip administered for 1 week measured by western blot analysis; format: functional, organism-based; conditions: time 1.0 weeks
Outline: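 Normal-chow male C57BL/6 mice, 8 weeks old, were injected ip at 20 mg·kg−1·day−1 daily for 7 days or given vehicle. Liver tissue was homogenized in lysis buffer, and FAS and ChREBP protein were assessed by western blot. n = 5–9.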

Mus musculus [13] = experiment: Anti-obesity activity in C57BL/6 mouse supplemented with normal chow diet assessed effect on total lean mass at 20 mg/kg/day, ip administered for 1 week measured by EchoMRI live analysis; format: functional, organism-based; conditions: time 1.0 weeks
Outline: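 Normal-chow male C57BL/6 mice, 8 weeks old, ip 20 mg·kg−1·day−1 daily for 7 days. Total lean and fat mass measured in live animals by EchoMRI. Mean ± SEM, n = 5–9.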

Hepatocyte [14] = experiment: Inhibition of lipogenesis in mouse primary hepatocytes assessed as decrease in ACC protein expression at 3 uM in presence of 100 nM insulin and 5 to 25 mM glucose measured after 18 hrs by western blot analysis; format: functional, cell-based
Mus musculus [15] = experiment: Inhibition of hepatic lipogenesis in C57BL/6 mouse supplemented with high fat diet assessed as decrease in triglyceride level at 20 mg/kg/day, ip administered for 1 week; format: functional, organism-based; conditions: time 1.0 weeks
Outline: (§3)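 Male C57BL/6 mice received ip A-485 at 20 mg·kg−1·day−1 for 7 days, versus vehicle. NCD mice were 8 weeks old. HFD mice had been on high-fat diet for 14 weeks from 5 weeks of age. Liver triglyceride and total cholesterol content was determined. n = 5–9; mean ± SEM.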

Mus musculus [16] = experiment: Inhibition of hepatic lipogenesis in C57BL/6 mouse supplemented with normal chow diet assessed as effect on ACADVL mRNA expression at 20 mg/kg/day, ip administered for 1 week measured by RT-qPCR assay; format: functional, organism-based; conditions: time 1.0 weeks; outline: as §2
Mus musculus [17] = experiment: Inhibition of hepatic lipogenesis in C57BL/6 mouse supplemented with normal chow diet assessed as decrease in total cholesterol level at 20 mg/kg/day, ip administered for 1 week; format: functional, organism-based; conditions: time 1.0 weeks; outline: as §3
Hepatocyte [18] = experiment: Inhibition of glucogenesis in mouse primary hepatocytes stimulated with 100 uM 8-Br-cAMP assessed as decrease in PEPCK mRNA expression at 3 uM in presence of cAMP measured after 8 hrs by RT-qPCR assay; format: functional, cell-based
Outline: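 Primary mouse hepatocytes treated with 3 μM compound and 100 μM 8-Br-cAMP for 8 h. Trizol RNA, SYBR Green RT-qPCR of the named transcript. Mean ± SEM, three independent experiments.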

CREB-binding protein/Histone acetyltransferase p300 (Homo sapiens), sequence (Q09472 whole entry, looked up): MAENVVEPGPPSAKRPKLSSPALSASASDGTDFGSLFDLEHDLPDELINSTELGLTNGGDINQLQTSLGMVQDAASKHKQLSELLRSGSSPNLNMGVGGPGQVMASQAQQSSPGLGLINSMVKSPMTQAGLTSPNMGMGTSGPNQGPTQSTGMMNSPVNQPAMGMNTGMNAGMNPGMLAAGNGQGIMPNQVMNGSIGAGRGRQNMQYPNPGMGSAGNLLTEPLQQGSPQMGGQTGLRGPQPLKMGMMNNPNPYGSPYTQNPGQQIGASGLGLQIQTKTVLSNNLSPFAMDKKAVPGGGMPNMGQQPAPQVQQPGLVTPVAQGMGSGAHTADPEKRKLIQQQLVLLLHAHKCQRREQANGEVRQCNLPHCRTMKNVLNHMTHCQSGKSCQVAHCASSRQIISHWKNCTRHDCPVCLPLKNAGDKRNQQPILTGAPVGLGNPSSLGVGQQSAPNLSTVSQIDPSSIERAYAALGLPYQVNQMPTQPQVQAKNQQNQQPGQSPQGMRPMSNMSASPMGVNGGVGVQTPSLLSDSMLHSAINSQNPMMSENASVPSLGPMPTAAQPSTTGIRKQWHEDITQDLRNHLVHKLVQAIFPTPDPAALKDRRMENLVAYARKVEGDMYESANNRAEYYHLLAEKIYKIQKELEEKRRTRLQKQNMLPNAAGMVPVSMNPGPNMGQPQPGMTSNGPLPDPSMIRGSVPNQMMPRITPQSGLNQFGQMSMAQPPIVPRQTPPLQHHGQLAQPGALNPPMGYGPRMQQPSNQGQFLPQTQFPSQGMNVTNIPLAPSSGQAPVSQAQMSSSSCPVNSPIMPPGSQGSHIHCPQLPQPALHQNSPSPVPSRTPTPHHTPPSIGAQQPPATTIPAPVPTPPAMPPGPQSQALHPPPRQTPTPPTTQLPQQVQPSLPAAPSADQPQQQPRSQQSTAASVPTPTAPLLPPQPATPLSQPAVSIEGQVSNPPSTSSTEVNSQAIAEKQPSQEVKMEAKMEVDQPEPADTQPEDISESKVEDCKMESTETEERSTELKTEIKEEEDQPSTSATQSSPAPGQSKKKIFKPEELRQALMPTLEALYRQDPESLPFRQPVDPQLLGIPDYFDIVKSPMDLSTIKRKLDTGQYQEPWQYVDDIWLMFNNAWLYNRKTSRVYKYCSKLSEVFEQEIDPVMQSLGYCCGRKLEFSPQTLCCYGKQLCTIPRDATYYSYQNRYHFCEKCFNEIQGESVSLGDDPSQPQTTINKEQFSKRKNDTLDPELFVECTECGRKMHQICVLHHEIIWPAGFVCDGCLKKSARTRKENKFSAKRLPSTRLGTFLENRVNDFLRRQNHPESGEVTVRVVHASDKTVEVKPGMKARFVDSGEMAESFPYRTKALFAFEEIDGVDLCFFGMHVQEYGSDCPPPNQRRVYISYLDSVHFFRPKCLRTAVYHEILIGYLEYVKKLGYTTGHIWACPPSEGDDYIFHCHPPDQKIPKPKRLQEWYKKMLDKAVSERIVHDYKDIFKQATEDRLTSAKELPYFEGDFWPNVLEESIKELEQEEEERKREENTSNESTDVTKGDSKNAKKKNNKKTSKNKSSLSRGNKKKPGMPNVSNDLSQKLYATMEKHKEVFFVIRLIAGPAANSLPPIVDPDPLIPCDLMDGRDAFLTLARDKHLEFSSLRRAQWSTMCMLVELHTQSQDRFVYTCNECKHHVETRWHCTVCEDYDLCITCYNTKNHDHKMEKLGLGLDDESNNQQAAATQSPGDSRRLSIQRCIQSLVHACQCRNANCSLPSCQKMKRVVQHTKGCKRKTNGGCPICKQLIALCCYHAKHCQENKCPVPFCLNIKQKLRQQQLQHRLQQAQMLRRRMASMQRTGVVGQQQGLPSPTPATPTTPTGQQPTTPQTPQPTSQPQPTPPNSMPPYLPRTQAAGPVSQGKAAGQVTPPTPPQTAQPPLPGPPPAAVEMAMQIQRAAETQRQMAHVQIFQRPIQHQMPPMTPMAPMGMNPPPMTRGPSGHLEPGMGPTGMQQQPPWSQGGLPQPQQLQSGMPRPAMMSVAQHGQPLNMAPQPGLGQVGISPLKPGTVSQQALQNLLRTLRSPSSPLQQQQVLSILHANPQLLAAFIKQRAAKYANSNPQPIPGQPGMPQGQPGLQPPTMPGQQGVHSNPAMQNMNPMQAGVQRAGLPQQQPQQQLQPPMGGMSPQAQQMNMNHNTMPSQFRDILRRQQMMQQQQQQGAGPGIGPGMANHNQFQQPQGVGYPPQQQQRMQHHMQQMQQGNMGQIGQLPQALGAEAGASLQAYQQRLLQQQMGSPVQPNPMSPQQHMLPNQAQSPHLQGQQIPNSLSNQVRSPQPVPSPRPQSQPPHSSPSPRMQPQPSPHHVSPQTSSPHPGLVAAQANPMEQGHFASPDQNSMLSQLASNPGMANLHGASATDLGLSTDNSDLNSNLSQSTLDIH
CREB-binding protein/Histone acetyltransferase p300 (Homo sapiens), sequence (Q92793 whole entry, looked up): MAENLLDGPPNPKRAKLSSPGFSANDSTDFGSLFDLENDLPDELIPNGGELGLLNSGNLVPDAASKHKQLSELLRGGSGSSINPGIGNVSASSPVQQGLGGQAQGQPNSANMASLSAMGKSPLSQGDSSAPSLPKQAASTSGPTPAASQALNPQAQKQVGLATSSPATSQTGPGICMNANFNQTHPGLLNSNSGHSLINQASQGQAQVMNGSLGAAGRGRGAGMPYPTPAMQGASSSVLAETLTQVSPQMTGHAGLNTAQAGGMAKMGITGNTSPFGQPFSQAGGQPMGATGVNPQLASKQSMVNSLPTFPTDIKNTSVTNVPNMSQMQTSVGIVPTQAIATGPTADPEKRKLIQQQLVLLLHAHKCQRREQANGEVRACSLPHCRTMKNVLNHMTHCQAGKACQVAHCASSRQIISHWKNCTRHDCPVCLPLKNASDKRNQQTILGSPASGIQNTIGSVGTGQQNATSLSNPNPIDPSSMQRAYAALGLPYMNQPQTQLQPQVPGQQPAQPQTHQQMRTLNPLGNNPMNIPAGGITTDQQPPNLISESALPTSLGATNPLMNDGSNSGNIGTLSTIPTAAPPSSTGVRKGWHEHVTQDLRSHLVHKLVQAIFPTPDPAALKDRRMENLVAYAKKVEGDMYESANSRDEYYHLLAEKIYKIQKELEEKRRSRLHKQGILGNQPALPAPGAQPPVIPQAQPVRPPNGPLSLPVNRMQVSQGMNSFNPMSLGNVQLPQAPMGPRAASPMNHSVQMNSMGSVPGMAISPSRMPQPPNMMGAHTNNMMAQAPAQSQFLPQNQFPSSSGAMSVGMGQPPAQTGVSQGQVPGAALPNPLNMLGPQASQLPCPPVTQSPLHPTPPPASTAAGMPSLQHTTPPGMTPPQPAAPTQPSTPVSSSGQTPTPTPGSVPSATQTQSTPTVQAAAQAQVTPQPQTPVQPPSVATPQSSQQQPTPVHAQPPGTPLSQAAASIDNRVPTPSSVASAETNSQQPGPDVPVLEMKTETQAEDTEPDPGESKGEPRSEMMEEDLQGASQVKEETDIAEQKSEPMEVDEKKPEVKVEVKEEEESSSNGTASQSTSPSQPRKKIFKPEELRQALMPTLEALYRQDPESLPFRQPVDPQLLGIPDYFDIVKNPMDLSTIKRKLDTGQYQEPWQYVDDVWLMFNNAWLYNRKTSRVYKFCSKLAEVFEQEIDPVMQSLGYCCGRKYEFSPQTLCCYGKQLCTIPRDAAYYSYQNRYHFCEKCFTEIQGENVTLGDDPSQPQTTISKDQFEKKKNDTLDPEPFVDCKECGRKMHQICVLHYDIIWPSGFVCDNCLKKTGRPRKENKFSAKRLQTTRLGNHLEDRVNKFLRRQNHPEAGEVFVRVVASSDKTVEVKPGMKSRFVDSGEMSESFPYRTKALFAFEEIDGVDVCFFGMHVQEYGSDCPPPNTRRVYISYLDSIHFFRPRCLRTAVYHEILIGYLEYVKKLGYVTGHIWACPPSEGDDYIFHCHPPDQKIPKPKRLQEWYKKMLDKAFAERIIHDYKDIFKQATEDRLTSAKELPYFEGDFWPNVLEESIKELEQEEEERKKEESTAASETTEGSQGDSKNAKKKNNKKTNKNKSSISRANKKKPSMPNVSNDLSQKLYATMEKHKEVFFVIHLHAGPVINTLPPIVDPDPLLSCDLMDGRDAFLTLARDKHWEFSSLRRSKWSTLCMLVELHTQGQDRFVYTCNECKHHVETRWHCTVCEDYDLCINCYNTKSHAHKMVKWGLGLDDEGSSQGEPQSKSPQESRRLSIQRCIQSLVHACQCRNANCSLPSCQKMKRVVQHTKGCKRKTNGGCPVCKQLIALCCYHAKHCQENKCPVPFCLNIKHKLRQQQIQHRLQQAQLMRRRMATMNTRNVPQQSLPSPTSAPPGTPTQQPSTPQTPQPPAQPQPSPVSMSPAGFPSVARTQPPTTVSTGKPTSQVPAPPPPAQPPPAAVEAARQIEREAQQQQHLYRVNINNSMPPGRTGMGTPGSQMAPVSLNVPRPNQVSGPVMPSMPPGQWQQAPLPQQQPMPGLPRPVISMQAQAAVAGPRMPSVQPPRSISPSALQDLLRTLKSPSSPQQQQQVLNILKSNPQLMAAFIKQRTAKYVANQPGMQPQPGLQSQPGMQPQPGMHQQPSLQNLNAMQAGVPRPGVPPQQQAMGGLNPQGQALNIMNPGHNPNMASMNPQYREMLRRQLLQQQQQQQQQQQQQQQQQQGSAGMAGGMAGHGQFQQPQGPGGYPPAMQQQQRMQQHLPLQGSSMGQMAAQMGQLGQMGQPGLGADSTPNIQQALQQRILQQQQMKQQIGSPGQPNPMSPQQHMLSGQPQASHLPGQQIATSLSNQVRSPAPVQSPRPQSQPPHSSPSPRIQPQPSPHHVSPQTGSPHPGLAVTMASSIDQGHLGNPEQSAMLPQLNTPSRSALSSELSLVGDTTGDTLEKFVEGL

- inhibition [4]: Active
Compound: CNC(=O)Nc1ccc2c(c1)CCS21OC(=O)N(CC(=O)N(Cc2ccc(F)cc2)[C@@H](C)C(F)(F)F)C1=O (stereo partly drawn)
- inhibition (Mus musculus [1]): Active
- inhibition (Adipocyte [2]): Active
- inhibition (Mus musculus [3]): inactive
- inhibition (Adipocyte [5]): Active
- Activity (Mus musculus [6]): Active
- Activity (Mus musculus [7]): Active
- inhibition (Mus musculus [8]): Active
- inhibition (Mus musculus [9]): inactive
- inhibition (Hepatocyte [10]): Active
- Activity (Mus musculus [11]): inactive
- inhibition (Mus musculus [12]): Active
- Activity (Mus musculus [13]): inactive
- inhibition (Hepatocyte [14]): Active
- inhibition (Mus musculus [15]): Active
- inhibition (Mus musculus [16]): inactive
- inhibition (Mus musculus [17]): Active
- inhibition (Hepatocyte [18]): Active
